# Compounds with a hit are over-represented: about 8.4% of the library has one in this group of screens.
# Cav3 T inh = blocks human Cav3.2 T-type calcium channel; AID 449739; B-score at 10 µM; O95180; actives 4% (n = 100,000); Cav3.2-expressing cells, Fluo-4 calcium fluorescence FDSS; hits give low values;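 active = single-dose well whose peak fluorescence ratio is a statistical outlier from its plate by either plate-standardised score or position-corrected B-score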
# Ecoli tolC = growth inhibitors of E. coli BW25113 tolC mutant. OD615. growth inhibition, % at 10 µM (by protocol). actives 2.2% (n = 65,000). AID 573;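 active = growth inhibition at or above a cutoff equal to the mean over every tested compound plus 3 SD, cut at about 60% in these data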;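 note: growth measured after 20 h incubation at 37 °C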
#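 test system = E. coli BW25113 ΔtolC::kan bacteria | medium = LB with kanamycin 50 µg/mL | signal = OD at 615 nm | schedule = 37 °C, 20 h exposure | evaluation = % inhibition of E. coli growth | compound dosing = one dose of 10 µM final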
# Ecoli WT expand = blocks growth of wild type E. coli BW25113; OD600 absorbance; growth inhibition, % at 100 µM; actives 0.15% (n = 98,000);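 active = growth inhibition above about 50% at one test dose, limit read from the data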;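 note: growth measured after 20 h incubation at 37 °C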
# PostGolgi yeast = growth inhibition of a yeast mutant, post-Golgi transport screen | AID 739 | actives 0.9% (n = 98,000) | post-Golgi transport phenotypic cell assay | inhibition, % at 10 µM;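 note: yeast cells grown in 1536-well plates; yeast grown about 18 h at 30C before absorbance read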
# PostGolgi ctrl = growth of the yeast control strain, post-Golgi counter-screen; inhibition, % at 10 µM; actives 5% (n = 98,000); efflux-deficient yeast background strain, growth absorbance A615, 16 h
# An asterisk follows results filed as active; / = no result shown. Cut-off read from the data, not from the text of the source, unless noted: active = inhibition above about 30%; inactive = the rest.
SMILES,Cav3 T inh,Ecoli tolC,Ecoli WT expand,PostGolgi yeast,PostGolgi ctrl
CCCn1c(=O)c(Cc2ccccc2)c(O)c2ccccc21,/,19.7,-11.0,-2.8,7.1
CCn1cc(C(=O)O)c(=O)c2cnc(N3CCNCC3)nc21,-2.94,6.6,/,/,/
COC(=O)C1=CN(C)C=C(C(=O)OC)C1c1ccc(O)c(OC)c1,0.0475,-6.7,0.0,17.6,4.1
OC(c1ccc(Cl)cc1Cl)C(Cc1cccnc1)n1cncn1 (stereo not drawn),/,-1.1,3.0,44.8*,11.3
COc1ccc(NC(=O)CSc2nc(C)c3c(c2C#N)CCCC3)cc1,-0.724,/,-14.0,2.2,6.5
COC(=O)CSc1nc(N)c(C#N)c(-c2ccco2)c1C#N,-0.146,/,-10.0,-5.3,31.7*
Cc1cccc(C)c1NC(=O)/C(=C/c1ccco1)c1ccccc1,-8.61*,/,1.0,-4.7,16.2
COc1ccc(C)cc1-n1nnnc1SCc1cc(=O)n2cc(C)ccc2n1,-0.00758,4.7,-1.0,-8.8,21.6
O=C(CSc1nc2ncc(Br)cc2[nH]1)Nc1ccc2c(c1)OCO2,/,10.9,-3.0,-0.7,-1.7
CC1CCN(C(=O)c2ccc(CSc3nc4ccncc4n3Cc3ccc(F)cc3)cc2)CC1,-2.95,/,/,/,/
Cc1nnc(NC(=O)c2ccc(S(=O)(=O)N3CCCCCC3)cc2)o1,-0.315,56.0,0.0,-2.0,21.1
CS(=O)(=O)N1CCC(C(=O)Nc2cc(C(F)(F)F)ccc2Cl)CC1,0.683,0.2,1.0,4.3,-9.6
Cc1cc(C)c2c(n1)sc1c(=O)n(Cc3ccccc3Cl)nnc12,/,/,-10.0,4.2,39.9*
Cn1c(=O)c(C(=O)CN2CCCc3ccccc32)c(N)n(Cc2ccccc2)c1=O,-4.14*,50.2,-19.0,-1.1,20.0
C=CCc1ccc(OC(=O)c2ccccc2)c(OC)c1,-0.215,/,/,/,/
CN(Cc1ccccc1)C(=O)Cn1c(=O)oc2cc(S(=O)(=O)N3CCCC3)ccc21,-0.0299,/,0.0,0.6,35.0*
COc1cccc(C(=O)N(Cc2nc(-c3cccc(C)c3)no2)C(C)C)c1OC,-5.76*,18.6,0.0,-6.1,14.2
CCOC(=O)c1c(-c2ccccc2)oc2ccc(O)c(CN3CCOCC3)c12,-3.78,38.3,-2.0,1.9,11.1
O=C(c1ccc2c(c1)N(Cc1ccccc1)C(=O)c1ccccc1S2)N1CCCC1,-2.5,/,-6.0,28.5,44.6*
CN(CCOc1ccc(Cl)cc1)c1ccc(S(=O)(=O)N2CCCCC2)cn1,-6.36*,39.4,-9.0,-1.1,14.7
Cc1ccc2c(c1)sc[n+]2Cc1ccccc1,-0.0747,/,-5.0,7.5,10.6
O=C(CCS(=O)(=O)c1cccc2nsnc12)NCc1ccccc1,/,-7.1,-1.0,-2.5,-7.4
Cc1nc2nc3c(cn2n1)C(=O)CC(C)(C)C3,0.598,-8.0,-2.0,-7.7,3.0
CCCn1c(NC(=O)C2CCN(S(=O)(=O)c3cccs3)CC2)nc2ccccc21,-2.95,41.7,-3.0,0.9,32.2*
O=C(Cn1cnc2c(nnn2Cc2ccc(Cl)cc2)c1=O)N1CCN(c2ccccc2)CC1,-4.42*,14.3,/,/,/
SMILES,Cav3 T inh,Ecoli tolC,Ecoli WT expand,PostGolgi yeast,PostGolgi ctrl
COc1ccc(NC(=O)c2cc3cc(OC)ccc3oc2=N)cc1,-1.27,4.5,-1.0,73.1*,77.5*
CCc1c(C)nc2cc(-c3cc(OC)cc(OC)c3)nn2c1N1CCCC1,-0.0363,74.7*,-29.0,0.6,43.3*
Cc1cc(C)c2c(c1)SC1=NC(c3ccccc3)(C(F)(F)F)NC(=O)N12 (stereo not drawn),0.604,/,-5.0,10.4,43.1*
CC(C)C(=O)NC(=O)[C@@H]1CCCN1C(=O)/C=C/c1ccccc1,0.0546,/,/,/,/
Cc1ccc(S(=O)(=O)c2c(N)n(Cc3ccco3)c3nc4ccccc4nc23)cc1C,-2.75,/,-8.0,-0.6,6.0
CC1CCN(C(=O)c2cc(-c3ccccc3O)on2)CC1,0.0901,-1.1,2.0,-9.6,34.9*
N#C/C(=C\c1ccc(N2CCOCC2)o1)c1ccccc1,-2.63,/,-2.0,-8.7,7.6
Cc1ccc(S(=O)(=O)N(CC(=O)N2CCN(c3ccccc3F)CC2)C2CCCCC2)cc1,-4.75*,/,-16.0,-2.1,15.2
Cc1ccc(NC(=O)N2CCC(C(=O)NCC(C)C)CC2)cc1,0.683,-16.6,-12.0,21.2,-1.6
CNCCc1ccccn1,-0.019,-15.1,/,/,/
CCCc1cc(-c2[nH]ncc2-c2ccc3c(c2)OCCCO3)c(O)cc1OC,-1,/,13.0,15.2,39.8*
Cc1cccc(Cn2c(=O)n(Cc3ccco3)c(=O)c3ccccc32)c1,-3,90.9*,-17.0,-2.5,19.9
Cc1ccc(Cl)cc1Nc1nc(-c2sc(NC(=O)c3ccco3)nc2C)cs1,0.297,/,-8.0,-3.3,24.6
COc1ccc(C(c2nnnn2Cc2cccs2)N2CCN(c3ccccc3F)CC2)cc1 (stereo not drawn),-3.42*,12.7,-22.0,-1.7,17.9
CCCCC(c1nnnn1CC1CCCO1)N1CCN(c2cc(Cl)ccc2C)CC1 (stereo not drawn),-5.27*,6.2,-23.0,1.4,30.8*
COC(=O)c1ccc(CSc2nc3ccccc3o2)cc1,-0.399,65.3*,7.0,-13.8,0.4
COc1ccc(OC)c(NC(=O)c2nnn(Cc3ccccc3C)c2N)c1,-0.204,17.8,-3.0,-10.5,34.4*
COc1cccc(-c2cc(C(=O)Nc3cc(C)on3)no2)c1,-0.28,-8.5,0.0,2.2,0.0
COc1ccc(S(=O)(=O)Nc2ccc(F)cc2)cc1N(C)S(=O)(=O)c1ccc(Cl)cc1,-4.99*,/,-2.0,2.1,1.8
Cc1ccc2c(c1)c(C)c(C)n2CC(O)Cn1nnc2ccccc21 (stereo not drawn),-4.74*,42.3,-1.0,18.1,22.1
CCOC(=O)C1=C(c2ccccc2)O/C(=C(\C(=O)OC)C(F)(F)F)S1,-0.459,/,-8.0,-9.8,12.4
O=C(c1cc2n(n1)C(C(F)(F)F)CC(c1ccco1)N2)N1CCN(c2ccccn2)CC1 (stereo not drawn),-1.01,2.4,-13.0,-4.0,25.0
COc1ccccc1-c1cc(C(=O)N2CCc3ccccc3C2)c2ccccc2n1,/,/,-8.0,1.1,52.5*
CC(C)Nc1nc(NC(C)C)nc(C(N)=O)n1,-0.0702,-24.7,-3.0,-5.5,-5.1
CCn1cc(Br)c(C(=O)Nc2ccc(Cl)c(Cl)c2)n1,0.292,/,/,/,/
SMILES,Cav3 T inh,Ecoli tolC,Ecoli WT expand,PostGolgi yeast,PostGolgi ctrl
O=C(C1CCN(S(=O)(=O)c2ccc3c(c2)OCCO3)CC1)N1CCc2ccccc21,0.482,21.1,-10.0,-10.3,33.3*
COc1ccc(-c2[nH]ncc2/C=C(/C#N)C(=O)NC2CCCCCC2)cc1,-0.778,/,-1.0,10.1,50.2*
Cc1cc(C)n2c(SCc3ccccc3Cl)nnc2n1,-1.12,/,3.0,-2.4,38.5*
CCOC(=O)C1=C(C)N=C2SCCC(=O)N2[C@@H]1/C=C/c1ccccc1,-4.79*,/,1.0,4.4,22.5
N#C/C(=C/c1ccc(N2CCCCCC2)o1)c1ccc(F)cc1,-6.09*,34.6,-15.0,30.2*,5.0
O=C1c2ccccc2C(=O)N1CCSc1nnc(-c2ccco2)n1Cc1ccccc1,-1.76,14.1,-2.0,3.3,36.7*
O=c1c2ccccc2nc2n1C(CSCc1ccc(Cl)cc1Cl)CS2 (stereo not drawn),-1.27,/,4.0,-4.0,14.3
